The source made the active and inactive calls. No cut-off for these calls is given here.
Legend:
[1] = system: SW1573; assay: Antiproliferative activity against human SW1573 cells after 48 hrs by SRB assay; type: functional; conditions: SW1573, 48 h
Summary of the method: (§1)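 Human solid tumor lines and three immortalized nontumor lines in culture, exposed to the test agent. Read-out is growth inhibition, reported as GI50 (μM).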

[2] = system: HBL-100; assay: Antiproliferative activity against human HBL100 cells after 48 hrs by SRB assay; type: functional; conditions: HBL-100, 48 h; summary of the method: as §1
[3] = system: HBL-100; assay: Induction of apoptosis in human HBL100 cells assessed as early apoptotic cells at 2 uM after 24 hrs by annexin V/Pi staining technique; type: functional
[4] = system: HBL-100; assay: Induction of apoptosis in human HBL100 cells assessed as early apoptotic cells at 4 uM after 24 hrs by annexin V/Pi staining technique; type: functional
[5] = system: T47D; assay: Induction of apoptosis in human T47D cells assessed as early apoptotic cells at 8 uM after 24 hrs by annexin V/Pi staining technique; type: functional
[6] = system: T47D; assay: Cell cycle arrest in human T47D cells assessed as accumulation of cells in G2/M phase after 24 hrs by flow cytometry; type: functional, cell-based
Summary of the method: (§2)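 Flow cytometry of DNA content, giving the G0/G1, S, G2/M and sub-G1 fractions. Cells treated for 24 h at three doses alongside untreated controls. Values are means of at least two experiments.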

[7] = system: T47D; assay: Induction of apoptosis in human T47D cells assessed as early apoptotic cells at 6 uM after 24 hrs by annexin V/Pi staining technique; type: functional
[8] = system: HBL-100; assay: Induction of apoptosis in human HBL100 cells assessed as late apoptotic cells at 2 uM after 24 hrs by annexin V/Pi staining technique; type: functional
[9] = system: SW1573; assay: Cell cycle arrest in human SW1573 cells assessed as accumulation of cells in G2/M phase after 24 hrs by flow cytometry; type: functional, cell-based; summary of the method: as §2
[10] = molecular target: DNA topoisomerase 2-alpha (Homo sapiens) (UniProt P11388); assay: Inhibition of human topoisomerase 2 alpha assessed as inhibition of relaxation of SC plasmid pHOT1 at 100 uM after 30 to 60 mins by gel electrophoresis relative to control
Summary of the method: (§3)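 Purified TOP2 incubated with negatively supercoiled plasmid pHOT1. Supercoiled, nicked and relaxed topoisomers separated by agarose gel electrophoresis. Compared with lanes without enzyme and with enzyme alone.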

[11] = system: HeLa; assay: Induction of apoptosis in human HeLa cells assessed as early apoptotic cells at 6 uM after 24 hrs by annexin V/Pi staining technique; type: functional
[12] = Antiproliferative activity against human MCF10A cells after 48 hrs by SRB assay; type: cell-based, MCF-10A; summary of the method: as §1
[13] = system: HeLa; assay: Cell cycle arrest in human HeLa cells assessed as accumulation of cells in G2/M phase after 24 hrs by flow cytometry; type: functional, cell-based; summary of the method: as §2
[14] = system: HeLa; assay: Induction of apoptosis in human HeLa cells assessed as late apoptotic cells at 6 uM after 24 hrs by annexin V/Pi staining technique; type: functional
[15] = molecular target: DNA topoisomerase 2-alpha (Homo sapiens) (UniProt P11388); assay: Inhibition of human topoisomerase 2 alpha assessed as inhibition of decatenation of KDNA at 100 uM after 30 to 60 mins by gel electrophoresis with ethidium bromide relative to control
Summary of the method: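 Decatenation assay: purified TOP2 incubated with kinetoplast DNA. Released minicircles (nicked, supercoiled and relaxed forms) resolved by agarose gel electrophoresis. Compared with lanes without enzyme and with enzyme alone, plus reference TOP2 inhibitors.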

[16] = system: WiDr; assay: Induction of apoptosis in human WiDr cells assessed as early apoptotic cells at 6 uM after 24 hrs by annexin V/Pi staining technique; type: functional
[17] = system: HeLa; assay: Induction of DNA damage in human HeLa cells assessed as phosphorylation of H2AX at 7.5 uM after 24 hrs by immunoblotting; type: functional, cell-based
Summary of the method: (§4)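 HeLa cells exposed at 7.5 μM, sampled at 3, 6, 12 and 24 h. Protein extracts probed by Western blot for phospho-Chk2, phospho-H2AX and cyclin B1. Phospho-histone H3 Ser10 detected with a phospho-specific antibody. Includes a positive-control lane.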

[18] = system: WiDr; assay: Induction of apoptosis in human WiDr cells assessed as late apoptotic cells at 8 uM after 24 hrs by annexin V/Pi staining technique; type: functional
[19] = system: hTERT-HPNE (Homo sapiens); assay: Antiproliferative activity against hTERT-HPNE cells after 48 hrs by SRB assay
[20] = system: T47D; assay: Antiproliferative activity against human T47D cells after 48 hrs by SRB assay; type: functional; summary of the method: as §1
[21] = Antiproliferative activity against human HS27 cells after 48 hrs by SRB assay; type: cell-based; summary of the method: as §1
[22] = system: T47D; assay: Induction of apoptosis in human T47D cells assessed as late apoptotic cells at 6 uM after 24 hrs by annexin V/Pi staining technique; type: functional
[23] = system: HBL-100; assay: Induction of apoptosis in human HBL100 cells assessed as late apoptotic cells at 4 uM after 24 hrs by annexin V/Pi staining technique; type: functional
[24] = molecular target: DNA topoisomerase 2-alpha (Homo sapiens) (UniProt P11388); assay: Inhibition of human topoisomerase 2 alpha assessed as inhibition of relaxation of NcK plasmid pHOT1 at 100 uM after 30 to 60 mins by gel electrophoresis relative to control; summary of the method: as §3
[25] = system: WiDr; assay: Antiproliferative activity against human WiDr cells after 48 hrs by SRB assay; type: functional; summary of the method: as §1
[26] = molecular target: DNA topoisomerase 2-alpha (Homo sapiens) (UniProt P11388); assay: Inhibition of human topoisomerase 2 alpha assessed as inhibition of relaxation of Rel plasmid pHOT1 at 100 uM after 30 to 60 mins by gel electrophoresis relative to control; summary of the method: as §3
[27] = system: WiDr; assay: Induction of apoptosis in human WiDr cells assessed as early apoptotic cells at 8 uM after 24 hrs by annexin V/Pi staining technique; type: functional
[28] = system: HBL-100; assay: Cell cycle arrest in human HBL100 cells assessed as accumulation of cells in G2/M phase after 24 hrs by flow cytometry; type: functional, cell-based; summary of the method: as §2
[29] = system: T47D; assay: Induction of apoptosis in human T47D cells assessed as late apoptotic cells at 8 uM after 24 hrs by annexin V/Pi staining technique; type: functional
[30] = molecular target: DNA topoisomerase 2-alpha (Homo sapiens) (UniProt P11388); assay: Inhibition of human topoisomerase 2 alpha assessed as inhibition of formation of Lin form of plasmid pHOT1 at 100 uM after 30 to 60 mins by gel electrophoresis inthe presence of exsess of ethidium bromide relative to control
Summary of the method: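 Cleavage-complex assay: purified TOP2 incubated with plasmid pHOT1. Agarose gel electrophoresis detects the linear (Lin) DNA form produced by trapped enzyme-cut intermediates.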

[31] = system: WiDr; assay: Cell cycle arrest in human WiDr cells assessed as accumulation of cells in G2/M phase after 24 hrs by flow cytometry; type: functional, cell-based; summary of the method: as §2
[32] = system: HeLa; assay: Induction of apoptosis in human HeLa cells assessed as early apoptotic cells at 8 uM after 24 hrs by annexin V/Pi staining technique; type: functional
[33] = system: HeLa; assay: Induction of DNA damage in human HeLa cells assessed as expression of cyclin B1 uM after 24 hrs by immunoblotting; type: functional, cell-based; summary of the method: as §4
[34] = system: HeLa; assay: Antiproliferative activity against human HeLa cells after 48 hrs by SRB assay; type: functional; summary of the method: as §1
[35] = system: HeLa; assay: Induction of DNA damage in human HeLa cells assessed as phosphorylation of ChK2 at 7.5 uM after 24 hrs by immunoblotting; type: functional, cell-based; summary of the method: as §4
[36] = system: WiDr; assay: Induction of apoptosis in human WiDr cells assessed as late apoptotic cells at 6 uM after 24 hrs by annexin V/Pi staining technique; type: functional
[37] = system: HeLa; assay: Induction of apoptosis in human HeLa cells assessed as late apoptotic cells at 8 uM after 24 hrs by annexin V/Pi staining technique; type: functional

Chain of DNA topoisomerase 2-alpha (Homo sapiens) (P11388 whole entry): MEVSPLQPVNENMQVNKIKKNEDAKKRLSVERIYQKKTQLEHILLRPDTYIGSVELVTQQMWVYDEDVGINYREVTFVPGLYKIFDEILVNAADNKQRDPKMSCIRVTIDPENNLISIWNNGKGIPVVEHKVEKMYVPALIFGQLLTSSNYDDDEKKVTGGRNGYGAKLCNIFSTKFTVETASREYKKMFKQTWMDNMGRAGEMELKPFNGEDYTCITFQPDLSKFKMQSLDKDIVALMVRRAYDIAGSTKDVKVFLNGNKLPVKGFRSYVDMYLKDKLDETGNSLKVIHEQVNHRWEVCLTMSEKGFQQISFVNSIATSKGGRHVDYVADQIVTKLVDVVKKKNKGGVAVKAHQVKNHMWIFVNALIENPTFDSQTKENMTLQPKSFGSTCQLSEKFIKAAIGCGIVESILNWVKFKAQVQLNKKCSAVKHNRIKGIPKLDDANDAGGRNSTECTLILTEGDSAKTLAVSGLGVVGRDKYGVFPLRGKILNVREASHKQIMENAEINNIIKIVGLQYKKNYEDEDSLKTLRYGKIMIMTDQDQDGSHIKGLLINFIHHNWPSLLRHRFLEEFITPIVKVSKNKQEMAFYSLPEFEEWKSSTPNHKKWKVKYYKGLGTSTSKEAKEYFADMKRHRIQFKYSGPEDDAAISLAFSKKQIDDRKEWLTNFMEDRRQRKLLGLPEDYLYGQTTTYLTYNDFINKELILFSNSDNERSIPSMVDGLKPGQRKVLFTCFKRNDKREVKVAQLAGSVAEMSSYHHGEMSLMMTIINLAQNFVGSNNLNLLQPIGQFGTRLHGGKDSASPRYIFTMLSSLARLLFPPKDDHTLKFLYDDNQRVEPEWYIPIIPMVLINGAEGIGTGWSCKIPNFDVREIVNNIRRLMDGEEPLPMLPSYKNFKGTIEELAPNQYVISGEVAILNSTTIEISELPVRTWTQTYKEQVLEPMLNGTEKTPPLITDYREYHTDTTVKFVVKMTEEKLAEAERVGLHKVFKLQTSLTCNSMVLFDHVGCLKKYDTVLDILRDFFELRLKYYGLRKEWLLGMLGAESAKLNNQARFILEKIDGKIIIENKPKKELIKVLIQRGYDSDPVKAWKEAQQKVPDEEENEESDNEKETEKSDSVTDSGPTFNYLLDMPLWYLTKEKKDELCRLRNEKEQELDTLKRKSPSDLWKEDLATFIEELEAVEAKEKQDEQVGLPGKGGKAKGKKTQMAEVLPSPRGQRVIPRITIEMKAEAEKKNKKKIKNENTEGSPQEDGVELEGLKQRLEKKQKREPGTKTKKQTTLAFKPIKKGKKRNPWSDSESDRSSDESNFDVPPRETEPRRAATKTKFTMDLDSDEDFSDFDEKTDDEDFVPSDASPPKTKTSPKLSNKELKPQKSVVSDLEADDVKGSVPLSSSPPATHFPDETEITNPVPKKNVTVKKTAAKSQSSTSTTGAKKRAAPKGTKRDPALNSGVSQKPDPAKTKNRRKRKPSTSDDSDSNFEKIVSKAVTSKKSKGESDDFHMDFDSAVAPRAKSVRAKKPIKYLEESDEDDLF

## CC1CCC(C(C)C)C(OC(=O)C#CC(O/C=C/C(=O)OC2CC(C)CCC2C(C)C)C(C)C)C1 (stereo not drawn)
[1]
  GI50: > 100000 nM
[2]
  GI50: > 100000 nM

## COC(=O)C#CC(O/C=C/C(=O)OC)C(C)(C)C (stereo not drawn)
[1]
  GI50: 3000 nM
[2]
  GI50: 1800 nM

## CCOC(=O)C#CCO/C=C/C(=O)OC
[1]
  GI50: 1800 nM
[2]
  GI50: 2400 nM

## CCOC(=O)C#CC(O/C=C/C(=O)OCC)C(C)C (stereo not drawn)
[1]
  GI50: 2800 nM
[2]
  GI50: 3000 nM

## COC(=O)C#CC(C)O/C=C/C(=O)OC (stereo not drawn)
[1]
  GI50: 1700 nM
[2]
  GI50: 300 nM

## C#CC(O/C=C/C(=O)OC)c1ccccc1 (stereo not drawn)
[1]
  GI50: 31000 nM
[2]
  GI50: 26000 nM

## CCCCCC(C#CC(=O)OC)O/C=C/C(=O)OC (stereo not drawn)
[1]
  GI50: 1700 nM
[2]
  GI50: 1900 nM

## CCCCCCC(C#CC(=O)O)O/C=C/C(=O)OC (stereo not drawn)
[1]
  GI50: > 100000 nM
[2]
  GI50: > 100000 nM

## C#CCO/C=C/C(=O)OC
[1]
  GI50: > 100000 nM
[2]
  GI50: > 100000 nM

## CCC(C)C(C#CC(=O)OC)O/C=C/C(=O)OC (stereo not drawn)
[1]
  GI50: 910 nM
[2]
  GI50: 340 nM

## CCC(C#CC(=O)OC)O/C=C/C(=O)OC (stereo not drawn)
[1]
  GI50: 540 nM
[2]
  GI50: 320 nM

## COC(=O)C#CC(C[C@@H](C)CCC=C(C)C)O/C=C/C(=O)OC (stereo partly drawn)
[1]
  GI50: 2200 nM
[2]
  GI50: 3100 nM

## CCCCC(C#CC(=O)OC)O/C=C/C(=O)OC (stereo not drawn)
[3]
  Activity: 6.7%
[4]
  Activity: 5.3%
[5]
  Activity: 11%
[6]
  Activity: Dose-dependent effect
[7]
  Activity: 12%
[8]
  Activity: 12%
[9]
  Activity: Dose-dependent effect
[10]
  Activity: Active
[11]
  Activity: 8.7%
[12]
  GI50 at 48 h: 34 µM
[13]
  Activity: Dose-dependent effect
[14]
  Activity: 9%
[15]
  Activity: Active
[16]
  Activity: 12%
[17]
  Activity: inactive
[1]
  GI50: 240 nM
[2]
  GI50: 250 nM
[18]
  Activity: 28%
[19]
  GI50 at 48 h: 1300 nM
[20]
  GI50: 3.8 µM
[21]
  GI50 at 48 h: 1900 nM
[22]
  Activity: 24%
[23]
  Activity: 12%
[24]
  Activity: Active
[25]
  GI50: 3.1 µM
[26]
  Activity: Active
[27]
  Activity: 11%
[28]
  Activity: Dose-dependent effect
[29]
  Activity: 19%
[30]
  Activity: inactive
[31]
  Activity: Dose-dependent effect
[32]
  Activity: 10%
[33]
  Activity: inactive
[34]
  GI50: 2800 nM
[35]
  Activity: inactive
[36]
  Activity: 21%
[37]
  Activity: 11%

## CCOC(=O)C#CC(O/C=C/C(=O)OC)C(C)C (stereo not drawn)
[1]
  GI50: 960 nM
[2]
  GI50: 880 nM

Source: ChEMBL document CHEMBL1157743, “Mitotic arrest induced by a novel family of DNA topoisomerase II inhibitors” (J Med Chem, 2010)
